From ChEMBL document CHEMBL2434958, “Identification of a novel series of orexin receptor antagonists with a distinct effect on sleep architecture for the treatment of insomnia” (J Med Chem, 2013)
One block for each molecule: values may come before it. Activity calls are given as the source filed them. The calls are words filed in the database; no cut-off is given here.

Columns and labels:
[1] = biological target: T1, Orexin/Hypocretin receptor type 1 (Homo sapiens, UniProt O43613); experiment: Antagonist activity at human OX1 receptor expressed in CHO cells assessed as inhibition of orexin A-induced Ca2+ accumulation after 1 hr by Fluo-4-AM staining-based FLIPR assay; assay type: functional, cell-based
T1 sequence (O43613 whole entry): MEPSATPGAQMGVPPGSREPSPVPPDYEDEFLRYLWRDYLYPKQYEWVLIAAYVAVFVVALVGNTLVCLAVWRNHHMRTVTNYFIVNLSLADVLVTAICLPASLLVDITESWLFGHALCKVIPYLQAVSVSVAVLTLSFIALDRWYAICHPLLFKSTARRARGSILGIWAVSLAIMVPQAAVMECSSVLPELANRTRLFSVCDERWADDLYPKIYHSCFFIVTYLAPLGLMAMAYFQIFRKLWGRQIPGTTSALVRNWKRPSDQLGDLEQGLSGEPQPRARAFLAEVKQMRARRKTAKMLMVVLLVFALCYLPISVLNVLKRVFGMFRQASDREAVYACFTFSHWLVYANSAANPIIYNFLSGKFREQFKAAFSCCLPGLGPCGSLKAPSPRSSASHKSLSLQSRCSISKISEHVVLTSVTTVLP
Method in brief: (§1)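 Recombinant CHO or HEK cells expressing human OX1R or OX2R, serum-deprived overnight in HEPES buffer pH 7.4 with 1% BSA. Cells were loaded with 2 μM Fluo4-AM plus 0.1 mM probenecid for 1 h. Compound (up to eight concentrations, usually 10⁻⁹–10⁻⁵ M) was added first, then submaximal orexin A 1 h later. Curves run in triplicate; pKi from IC50 by Cheng–Prusoff.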

[2] = biological target: T2, Orexin receptor type 2 (Homo sapiens, UniProt O43614); experiment: Antagonist activity at human OX2 receptor expressed in HEK cells assessed as inhibition of orexin A-induced Ca2+ accumulation after 1 hr by Fluo-4-AM staining-based FLIPR assay; assay type: functional, cell-based, HEK293; method in brief: as §1
T2 sequence (O43614 whole entry): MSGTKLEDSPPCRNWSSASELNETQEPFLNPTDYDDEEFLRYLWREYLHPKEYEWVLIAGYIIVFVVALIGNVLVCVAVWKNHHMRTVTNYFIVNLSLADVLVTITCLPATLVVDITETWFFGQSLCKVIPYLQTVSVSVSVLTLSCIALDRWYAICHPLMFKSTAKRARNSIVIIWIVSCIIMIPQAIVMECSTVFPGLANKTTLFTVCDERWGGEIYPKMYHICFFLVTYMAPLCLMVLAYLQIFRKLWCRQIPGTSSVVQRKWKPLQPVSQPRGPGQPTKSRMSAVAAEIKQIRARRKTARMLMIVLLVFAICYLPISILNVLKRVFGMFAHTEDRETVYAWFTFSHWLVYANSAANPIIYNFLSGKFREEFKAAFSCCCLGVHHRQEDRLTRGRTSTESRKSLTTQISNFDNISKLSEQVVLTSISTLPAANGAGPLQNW

[3] = Volume of distribution at steady state in C57BL/6 mouse at 1 mg/kg, iv; assay type: ADME, organism-based; parameters: dose 1 mg/kg, route intravenous; conditions: in vivo, read-out: Vdss
Method in brief: (§2)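 Cassette PK in male C57BL/6 mice (20–30 g), up to five test compounds plus one reference. Iv 1 mg/kg in NMP/blank plasma 10/90 v/v, 5 mL/kg, saphenous vein. Oral 3 mg/kg suspended in 0.5% w/v carboxymethylcellulose in water/Tween 80 (99.5/0.5), 10 mL/kg gavage. Blood sampled 5 min (iv) or 15 min (po) to 24 h, n = 3 per time point, measured by LC/MS/MS.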

[4] = Ratio of drug level in brain to blood in C57BL/6 mouse at 3 mg/kg, po after 15 mins; assay type: ADME, organism-based; parameters: dose 3 mg/kg, route oral
Method in brief: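 Male C57BL/6 mice (20–30 g), cassette dosing of up to five compounds plus a reference. Blood and brain collected 15 min post-dose, n = 3. Brain homogenised in 2 mM KH2PO4 and extracted with acetonitrile. LC/MS/MS quantitation; mean brain/blood ratio.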

[5] = AUC (infinity) in C57BL/6 mouse blood at 3 mg/kg, po; assay type: ADME, organism-based; parameters: time infinity, dose 3 mg/kg, route oral; method in brief: as §2
[6] = Cmax in C57BL/6 mouse blood at 3 mg/kg, po; assay type: ADME, organism-based; parameters: dose 3 mg/kg, route oral; method in brief: as §2
[7] = Oral bioavailability in C57BL/6 mouse blood at 3 mg/kg; assay type: ADME, organism-based; method in brief: as §2
[8] = Total blood clearance in C57BL/6 mouse at 1 mg/kg, iv; assay type: ADME, organism-based; parameters: dose 1 mg/kg, route intravenous; method in brief: as §2
[9] = test system: Mus musculus; experiment: Induction of sleep in C57BL/6 mouse assessed as increased rapid eye movement sleep proportion at 50 mg/kg, po measured during 1 hr by EEG/EMG analysis relative to vehicle-treated control; assay type: functional, organism-based; parameters: dose 50 mg/kg
Method in brief: (§3)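 Male C57Bl/6 mice with implanted cortical EEG screw electrodes and EMG, recovered 2 weeks, 12 h/12 h light/dark cycle. Crossover: vehicle (0.5% methylcellulose, 10 mL/kg po) on day 2, compound po on day 3, each given 5–15 min before lights-off. 23 h recordings; EEG filtered 0.3–30 Hz, EMG 5–30 Hz; 10 s epochs scored as wake, NREM or REM from EEG/EMG and infrared motility.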

[10] = biological target: T3, Orexin/Hypocretin receptor type 1 (Mus musculus, UniProt P58307); experiment: Antagonist activity at mouse OX1 receptor expressed in CHO cells assessed as inhibition of orexin A-induced Ca2+ accumulation after 1 hr by Fluo-4-AM staining-based FLIPR assay; assay type: functional, cell-based
T3 sequence (P58307 whole entry): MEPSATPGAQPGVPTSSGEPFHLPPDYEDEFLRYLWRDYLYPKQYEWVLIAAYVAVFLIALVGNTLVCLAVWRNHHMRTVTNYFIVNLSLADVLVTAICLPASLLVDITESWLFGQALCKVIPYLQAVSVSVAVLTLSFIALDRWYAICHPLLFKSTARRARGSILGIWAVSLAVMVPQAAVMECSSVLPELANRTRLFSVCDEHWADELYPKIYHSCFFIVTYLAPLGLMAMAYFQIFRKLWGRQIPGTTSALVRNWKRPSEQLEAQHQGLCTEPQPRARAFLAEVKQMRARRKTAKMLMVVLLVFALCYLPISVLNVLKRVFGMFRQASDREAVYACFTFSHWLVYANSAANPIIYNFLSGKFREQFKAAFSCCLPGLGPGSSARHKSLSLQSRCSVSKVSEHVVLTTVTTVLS

[11] = test system: Mus musculus; experiment: Induction of sleep in C57BL/6 mouse assessed as rapid eye movement and non-rapid eye movement sleep balance at 50 mg/kg, po measured during 1 hr by EEG/EMG analysis relative to vehicle-treated control; assay type: functional, organism-based; parameters: dose 50 mg/kg
Method in brief: (§4)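 Male C57Bl/6 mice with implanted cortical EEG and EMG electrodes, 2-week recovery, 12/12 h light cycle. Vehicle (0.5% methylcellulose, 10 mL/kg po) given on day 2 and compound po on day 3, just before lights off. Recording ran 23 h. 10 s epochs scored as wake, NREM or REM from EEG/EMG plus infrared motility. Each animal served as its own vehicle control.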

[12] = test system: Brain; experiment: Fraction unbound in C57BL/6 mouse brain at 50 mg/kg, po after 1 hr by LC-MS/MS analysis; assay type: ADME, organism-based; parameters: dose 50 mg/kg, route oral; conditions: in vivo
Method in brief: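 Unbound fraction assessed in mouse brain homogenate by a slightly adapted literature method, measured separately from the dosed animals. Free brain level obtained by multiplying fraction unbound by brain concentration from the 50 mg/kg po satellite group at 60 min. Mean ± SD, n = 3.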

[13] = test system: Mus musculus; experiment: Induction of sleep in C57BL/6 mouse assessed as increase in rapid eye movement at 50 mg/kg, po measured during 1 hr by EEG/EMG analysis relative to vehicle-treated control; assay type: functional, organism-based; parameters: dose 50 mg/kg; method in brief: as §4
[14] = test system: Mus musculus; experiment: Effect on locomotion in C57BL/6 mouse assessed as reduction of motility at 50 mg/kg, po measured up to 4 hrs; assay type: functional, organism-based; parameters: dose 50 mg/kg
Method in brief: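 Mice habituated, then dosed orally immediately before lights-off (15:00, start of active phase); vehicle 0.5% methylcellulose in water. Inactivity = any minute with no infrared beam breaks. Per-animal difference between inactivity 15:00–19:00 post-dose and the same 4 h during habituation 24 h earlier. n = 6; one-way ANOVA with Dunnett's test versus vehicle.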

[15] = test system: Mus musculus; experiment: Induction of sleep in C57BL/6 mouse assessed as increase in non-rapid eye movement at 50 mg/kg, po measured during 4 hrs by EEG/EMG analysis relative to vehicle-treated control; assay type: functional, organism-based; parameters: dose 50 mg/kg; method in brief: as §3
[16] = Drug uptake in C57BL/6 mouse blood at 50 mg/kg after 1 hr by LC-MS/MS analysis; assay type: ADME, organism-based; parameters: dose 50 mg/kg; conditions: read-out: Drug uptake
Method in brief: (§5)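 Satellite PK group: oral gavage of 50 mg/kg suspended in 0.5% w/v methylcellulose in water, 10 mL/kg. Blood and brain taken after decapitation at 15 and 60 min post-dose, n = 3 mice per time point, stored at −20 °C. Brain homogenised in 2 mM KH₂PO₄; acetonitrile quench with internal standard; LC/MS/MS against six-level calibration curve. Mean ± SD reported.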

[17] = test system: Brain; experiment: Drug uptake in C57BL/6 mouse brain at 50 mg/kg after 1 hr by LC-MS/MS analysis; assay type: ADME, organism-based; parameters: dose 50 mg/kg; conditions: in vivo; method in brief: as §5
[18] = biological target: T4, Orexin receptor type 2 (Mus musculus, UniProt P58308); experiment: Antagonist activity at mouse OX2 receptor expressed in HEK cells assessed as inhibition of orexin A-induced Ca2+ accumulation after 1 hr by Fluo-4-AM staining-based FLIPR assay; assay type: functional, cell-based, HEK293
T4 sequence (P58308 whole entry): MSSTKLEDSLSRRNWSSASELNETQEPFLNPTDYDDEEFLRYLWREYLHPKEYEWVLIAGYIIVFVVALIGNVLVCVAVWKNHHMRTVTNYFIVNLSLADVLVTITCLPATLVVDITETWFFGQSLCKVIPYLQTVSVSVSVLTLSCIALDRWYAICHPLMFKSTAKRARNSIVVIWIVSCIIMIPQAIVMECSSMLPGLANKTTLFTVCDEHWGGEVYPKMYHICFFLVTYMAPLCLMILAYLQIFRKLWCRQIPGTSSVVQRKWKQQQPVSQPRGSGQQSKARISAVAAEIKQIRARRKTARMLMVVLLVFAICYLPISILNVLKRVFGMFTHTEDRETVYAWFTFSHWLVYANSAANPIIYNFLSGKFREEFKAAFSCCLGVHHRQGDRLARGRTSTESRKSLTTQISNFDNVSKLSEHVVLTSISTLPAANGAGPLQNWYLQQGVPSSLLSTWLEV

[19] = test system: Mus musculus; experiment: Induction of sleep in C57BL/6 mouse assessed as increase in total sleep time at 50 mg/kg, po measured during first 4 hrs by EEG/EMG analysis relative to vehicle-treated control

SMILES: O=C1CCCC2(CCN(c3cnc4ccccc4n3)CC2)N1Cc1c[nH]c2ccccc12
Ki [1]: 275 nM
Ki [2]: 69.2 nM

SMILES: Cc1ccnc(N2CCC3(CCCN(Cc4c[nH]c5ccccc45)C3=O)CC2)n1
Ki [1]: 1410 nM
Ki [2]: 26.9 nM

SMILES: Cc1cc(C)nc(N2CCC3(CCCN(Cc4c[nH]c5ncccc45)C3=O)CC2)n1
Ki [1]: 1320 nM
Ki [2]: 16.2 nM

SMILES: O=C1N(Cc2cccc3[nH]ccc23)CCCC12CCN(c1cnc3ccccc3n1)CC2
Ki [1]: 550 nM
Ki [2]: 77.6 nM

SMILES: O=C1N(Cc2c[nH]c3ccccc23)CCCC12CCN(c1ncccn1)CC2
pIC50 ([1]; cho): > 5
Ki [2]: 550 nM

SMILES: COc1ccnc(N2CCC3(CCCN(Cc4c[nH]c5ccccc45)C3=O)CC2)n1
Activity [9]: Active
Ki [10]: 457 nM
Activity [11]: inactive
Fu [12]: 0.61%
Activity [13]: inactive
Vd [3]: 1.6 L/kg
Kp at 0.25 h [4]: 1.1
Activity [14]: Active
AUC(0-inf) [5]: 2.09 µM·h
Activity [15]: Active
concentration at 1 h [16]: 6910 nM
Drug uptake [17]: 8778 pmol/g
Ki [18]: 58.9 nM
Cmax [6]: 864 nM
bioavailability [7]: 47%
clearance [8]: 28 mL/min/kg
Activity [19]: Active

SMILES: Cc1cc(C)nc(N2CCC3(CCCN(Cc4cn(C)c5ccccc45)C3=O)CC2)n1
Ki [1]: 1450 nM
Ki [2]: 20.9 nM

The remaining lines, values ahead:

Ki [1]: 58.9 nM
Ki [2]: 12.9 nM
SMILES: Cc1ccc(C)c(CN2C(=O)CCCC23CCN(c2cnc4ccccc4n2)CC3)c1

Vd [3]: 3.1 L/kg
Kp at 0.25 h [4]: 0.2
AUC(0-inf) [5]: 0.031 µM·h
Cmax [6]: 18 nM
Ki [1]: 9.12 nM
bioavailability [7]: 5%
clearance [8]: 188 mL/min/kg
Ki [2]: 0.457 nM
SMILES: O=C1CCCC2(CCN(c3cnc4ccccc4n3)CC2)N1Cc1cccc2[nH]ccc12

Ki [1]: 372 nM
Ki [2]: 0.851 nM
SMILES: Cc1cc(C)nc(N2CCC3(CCCC(=O)N3Cc3cccc4[nH]ccc34)CC2)n1

Ki [1]: 776 nM
Ki [2]: 3.89 nM
SMILES: Cc1cc(C)nc(N2CCC3(CCCN(Cc4n[nH]cc4-c4ccccc4)C3=O)CC2)n1
